{"data": "Published values gathered from unrelated publications", "observed": "cell growth or viability", "note": "Each line is one published result; the experiments were not run side by side."}
{"Compound": "COc1ccc(-c2ccc(-c3ccc(C(=N)N)nc3)s2)cc1", "cell line": "ACHN", "quantity": "GI50", "value": "1.84 µM"}
{"Compound": "O=C(Nc1cncc(-c2nc3ccccc3s2)c1)c1cc([N+](=O)[O-])c(N2CCNCC2)cc1Cl", "cell line": "BJ", "assay": "ATP luminescence", "quantity": "EC50", "value": "> 15.3 µM"}
{"Compound": "CC#CC(=O)N1CC[C@@H](n2cc(-c3ccc(Oc4c(F)cccc4F)cc3)c3c(N)n[nH]c(=O)c32)C1", "cell line": "UPN1", "assay": "ATP luminescence", "setting": "72 h", "quantity": "GI50", "value": "2.21 µM"}
{"Compound": "CN(C)C/C=C/C(=O)Nc1cc2c(Nc3ccc(F)c(Cl)c3)ncnc2cc1O[C@H]1CCOC1", "cell line": "KB-C2", "assay": "ATP luminescence", "setting": "3 µM, 12 days, 3D culture", "quantity": "viability", "value": "67.7%"}
{"Compound": "C=CC(=O)N1CCC[C@@H](n2nc(-c3ccc(Oc4ccccc4)cc3)c3c(N)ncnc32)C1", "cell line": "UPN1", "assay": "ATP luminescence", "setting": "72 h", "quantity": "GI50", "value": "4.87 µM"}
{"Compound": "c1cc(Nc2nccc(NC3CCCCC3)n2)cc(-c2ncco2)c1", "cell line": "BJ", "assay": "ATP luminescence", "setting": "72 h", "quantity": "EC50", "value": "> 45 µM"}
{"Compound": "COc1cc(-c2ccc(-c3ccc(C(=N)N)nc3)s2)cc(OC)c1OC", "cell line": "OVCAR-3", "assay": "SRB", "quantity": "GI50", "value": "2.6 µM"}
{"Compound": "Cc1cc(Cl)c(Cl)cc1NC(=O)c1ccc(N2CCNCC2)nc1", "cell line": "BJ", "assay": "ATP luminescence", "quantity": "EC50", "value": "> 24 µM"}
{"Compound": "COC(=O)[C@H](C)Nc1ccnc(Nc2cccc(-c3cccnc3)c2)n1", "cell line": "BJ", "assay": "ATP luminescence", "setting": "72 h", "quantity": "EC50", "value": "> 8 µM"}
{"Compound": "CC(=O)c1c(C)c2cnc(Nc3ccc(N4CCNCC4)cn3)nc2n(C2CCCC2)c1=O", "cell line": "MDA-MB-157", "assay": "resazurin", "quantity": "GI50", "value": "> 5 µM"}
{"Compound": "CC(C)Nc1ccnc(Nc2cccc(-c3cccnc3)c2)n1", "cell line": "BJ", "assay": "ATP luminescence", "setting": "72 h", "quantity": "EC50", "value": "> 17 µM"}
{"Compound": "Oc1ccc(Nc2nc(-c3ccc(Cl)cc3)cs2)cc1", "cell line": "1205Lu", "assay": "MTS", "setting": "48 h", "quantity": "IC50", "value": "86.3 µM"}
{"Compound": "CCNc1ccnc(Nc2cccc(-c3cccnc3)c2)n1", "cell line": "BJ", "assay": "ATP luminescence", "setting": "72 h", "quantity": "EC50", "value": "> 21 µM"}
{"Compound": "C[C@]12CC[C@@H]3c4ccc(O)cc4CC[C@H]3[C@@H]1CC[C@@H]2O", "cell line": "OVCAR-3", "assay": "ATP luminescence", "setting": "72 h", "quantity": "EC90", "value": "76.1 µM"}
